In the RNAGym collection of RNA variant scans (doi:10.1126/science.aae0568) one finds yeast fitness data, which are given here for 167 variants.

This sample holds only a part of the variants without activity.

Sequences and labels used below:
B1: tRNA (parent)
chain: GUUCCGUUGGCGUAAUGGUAACGCGUCUCCCUCCUAAGGAGAAGACUGCGGGUUCGAGUCCCGUACGGAACG

Variants of B1 are the subject of this data set. Kind of data set: yeast fitness relative to wild type (ratio to wild type); higher = fitter; tRNA-Arg(CCU), competitive growth, 37 C, YPD. In short, it runs like this: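 The tRNA-Arg(CCU) gene variants were made by chemical synthesis with a 3% per-site mutation rate at 69 sites and inserted at the native genomic locus of Saccharomyces cerevisiae. After pooling, the strains were competed in YPD at 37°C for 24 hours in six parallel replicates. Gene amplicons from the start population and each end population were read by 100-nucleotide paired-end sequencing, and Darwinian fitness relative to wild type was taken from genotype frequency changes. Genotypes needed ≥ 100 starting reads, and estimates < 0.5 were set to 0.5.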
As for G39C A69C, the yeast fitness is 0.834.

For G39C A69U, the yeast fitness stood at 0.826.

As to G38C G41A C61U, the yeast fitness is 0.553.

As for G38C A40U A42G G51A C60U G68A, the yeast fitness is no more than 0.5.

On to G39C C62A U64A, for which the yeast fitness was no more than 0.5.

In the case of G39A U47A, the yeast fitness worked out at 0.89.

On to G38C A69C, for which the yeast fitness was determined as 0.722.

For G38C A69U, the yeast fitness amounted to 0.788.

In the case of G39A A57U, the yeast fitness was determined as 0.834.

Regarding G39A A57G, the yeast fitness worked out at 0.79.

With G39A C62G, the yeast fitness worked out at 0.752.

G39A C66G: the yeast fitness worked out at 0.711.

For the variant G39A C66A, the yeast fitness turned out to be 0.698.

Turning to G38A C66A, the yeast fitness was found to be 0.72.

In the case of G38A C66U, the yeast fitness came out at 0.909.

As for G38C C55G G67A, the yeast fitness is no more than 0.5.

For G38C G52C, the yeast fitness worked out at 0.502.

For G38A C55U A57G, the yeast fitness was no more than 0.5.

Consider A40C A42C U53A, for which the yeast fitness is no more than 0.5.

As to G38U G67C, the yeast fitness turned out to be 0.772.

For the variant G39C A42C A45C A70C, the yeast fitness was no more than 0.5.

Consider G38C C49U C62U A69U, for which the yeast fitness is 0.819.

As for G38A C61G G68C, the yeast fitness is no more than 0.5.

With G38A G48A C49G, the yeast fitness was determined as 0.525.

In the case of G38C C62U A70U, the yeast fitness was 0.533.

For G38C U54A U59G A65C, the yeast fitness is 0.692.

With G38A A40C G56A C60U C61G G67U, the yeast fitness is no more than 0.5.

For the variant G38C G58C U64A, the yeast fitness was 0.621.

On to G39C C46U C49U G56A G68C, for which the yeast fitness was determined as 0.54.

Consider G39C G44C G56C, for which the yeast fitness is no more than 0.5.

In the case of G38C G41C A65G, the yeast fitness was found to be 0.597.

Regarding G38C A40U, the yeast fitness came out at 0.639.

With G38A G52C G56A, the yeast fitness is 0.609.

As to A40C A42U G56A C66G, the yeast fitness was no more than 0.5.

For G39C U47C, the yeast fitness worked out at 0.822.

For G38A G50A, the yeast fitness worked out at 0.859.

Take G38A G50C: the yeast fitness came to 0.746.

Take G39C U54G A70C: the yeast fitness is 0.564.

G38C A43C: the yeast fitness is 1.12.

Take G38C A43U: the yeast fitness was found to be 0.769.

On to G38C A43G, for which the yeast fitness was found to be 0.643.

Turning to G38A U53C, the yeast fitness worked out at 0.799.

With G38A U53A, the yeast fitness came out at 0.587.

Turning to G38C A43G C49G G51A, the yeast fitness was no more than 0.5.

For the variant G39A U53A, the yeast fitness was determined as 0.596.

With G39A C49U C62U, the yeast fitness was found to be 0.664.

On to G38C A65C C66U, for which the yeast fitness was no more than 0.5.

Regarding G39C A57C C61A U64C, the yeast fitness was no more than 0.5.

With A40C C49G C60G, the yeast fitness stood at 0.532.

For the variant G38C A43G C49G G51A C60U, the yeast fitness is no more than 0.5.

With A40C A42G G56C, the yeast fitness was determined as 0.588.

G39C C60U: the yeast fitness came out at 0.656.

As for G39C C60G, the yeast fitness was 0.619.

With G39C C60A, the yeast fitness worked out at 0.587.

G39A C66U A70G: the yeast fitness amounted to 0.601.

Consider G38C G39C C46U C66U A69U, for which the yeast fitness was no more than 0.5.

With G39A C55A, the yeast fitness was found to be 0.696.

With G39A C55G, the yeast fitness was found to be 0.726.

In the case of G39A C55U, the yeast fitness was 0.873.

For G38A A65U, the yeast fitness was found to be 0.739.

Take G38A G39A A42G C46G: the yeast fitness is 0.537.

Take G39A C46A: the yeast fitness was determined as 1.01.

On to G39A C55G G56A A69U A70G, for which the yeast fitness was no more than 0.5.

Take G39C U53G: the yeast fitness was found to be 0.578.

Consider G38C A45C U47C, for which the yeast fitness was no more than 0.5.

On to G38C G41C U54C A65G, for which the yeast fitness was no more than 0.5.

On to G38C U64A G68A A69C, for which the yeast fitness was no more than 0.5.

In the case of G38A C62A C66G, the yeast fitness is 0.804.

On to G38A C62A A65U C66U, for which the yeast fitness was no more than 0.5.

In the case of A40C A42U C49G C66G, the yeast fitness amounted to 0.612.

In the case of G39A U47A C55U G67A A69G, the yeast fitness is no more than 0.5.

Regarding G38C U54A, the yeast fitness worked out at 0.615.

G38C C60U G68C: the yeast fitness is no more than 0.5.

In the case of G38C C55G A69C, the yeast fitness came out at 0.579.

Regarding G39U C66U, the yeast fitness is 0.854.

As to G39C C46A A69C, the yeast fitness is 0.53.

Regarding G38C A40C U53C, the yeast fitness was 0.639.

Turning to G39C C46G, the yeast fitness was found to be 0.875.

Consider G38A C49U U54C, for which the yeast fitness was no more than 0.5.

With G39A A40U, the yeast fitness worked out at 1.19.

As to A40C A57U C61U, the yeast fitness was no more than 0.5.

As to G39C G44C C46U A70U, the yeast fitness was no more than 0.5.

As for G39C A43G U53A C62A G68C, the yeast fitness was no more than 0.5.

Consider G39A G52C C55G C60A, for which the yeast fitness is no more than 0.5.

On to G39C A43U A70U, for which the yeast fitness came to 0.691.

G38C G68C: the yeast fitness worked out at 0.819.

Consider G39C A43G G48C C49A G50A, for which the yeast fitness is no more than 0.5.

Consider G39C G52C, for which the yeast fitness is 0.635.

G39A C60G A70G: the yeast fitness is no more than 0.5.

For G38C A65G, the yeast fitness was determined as 0.771.

For G39C C62G, the yeast fitness amounted to 0.607.

For G38C A40U G48A C66U, the yeast fitness is 0.556.

Take G39A A42C: the yeast fitness stood at 0.646.

As for G39A A42G, the yeast fitness is 0.811.

Turning to G38C A45C, the yeast fitness stood at 0.58.

As for G39A G52C C55G G63A, the yeast fitness was no more than 0.5.

G39A G44A G50A: the yeast fitness is 0.607.

With G38A C49A A70U, the yeast fitness was found to be 0.729.

In the case of G39C G51C A65G, the yeast fitness is no more than 0.5.

G38A A40C: the yeast fitness stood at 0.624.

G38A A40G: the yeast fitness came out at 0.82.

Turning to G39A A45C C61A, the yeast fitness is 0.618.

As to G39A A45C C61U, the yeast fitness turned out to be 0.706.

As to G39C G51A, the yeast fitness amounted to 0.739.

Take G38A A40U G58C: the yeast fitness was 0.853.

Turning to G38A A42C A45C C62A, the yeast fitness was no more than 0.5.

Consider G39A G51C, for which the yeast fitness stood at 0.562.

On to G38C C55U, for which the yeast fitness amounted to 0.545.

Turning to G38C C55G, the yeast fitness is 0.617.

For the variant A40C A70G, the yeast fitness was 0.979.

A40C A70C: the yeast fitness was determined as 0.94.

Regarding G38A G39C C60A C66G, the yeast fitness was no more than 0.5.

Regarding A40C A42C A70U, the yeast fitness is 0.549.

As to G39A G52C C55G, the yeast fitness is 0.541.

As for A37U U64C, the yeast fitness was determined as 0.77.

Turning to G38A A70U, the yeast fitness was determined as 0.953.

Take G38A A70G: the yeast fitness was 0.998.

As to G38A A70C, the yeast fitness was determined as 0.942.

For G39A C49A G52A G63A A70C, the yeast fitness is no more than 0.5.

On to G39C G41A C60G C61U C62G A65U, for which the yeast fitness is 0.547.

For the variant G38C A57C, the yeast fitness was found to be 0.535.

On to G39C G63A, for which the yeast fitness was 0.7.

For G38C C66G G67U, the yeast fitness was no more than 0.5.

For G38A A42U U54A, the yeast fitness was no more than 0.5.

For the variant G38C G39U C60A, the yeast fitness was no more than 0.5.

Consider G38C G41C C55U G67C, for which the yeast fitness is no more than 0.5.

Consider G39A C55U C61A, for which the yeast fitness is no more than 0.5.

With G38C C46A, the yeast fitness was 0.819.

Consider G38C C46U A69U A70G, for which the yeast fitness was no more than 0.5.

With G38A U64A, the yeast fitness was determined as 0.765.

In the case of G38A G48A C49G A69U, the yeast fitness is no more than 0.5.

As to A40C A57G A70C, the yeast fitness is 0.55.

As for G38C G41C A57C, the yeast fitness came to 0.576.

Consider G38C G68A A70U, for which the yeast fitness is no more than 0.5.

For the variant G38C G41C A70C, the yeast fitness was 0.553.

G38A C46U A69U: the yeast fitness was found to be 0.686.

Take G38C G56A G58A: the yeast fitness was determined as 0.609.

As to G39C C61U, the yeast fitness stood at 0.751.

As for G39C A40U U64G, the yeast fitness was no more than 0.5.

For the variant A40C A43G, the yeast fitness was 0.741.

As to A40C A43U, the yeast fitness is 0.986.

As to G38A U47C G48A, the yeast fitness was 0.542.

Regarding G39C C60U A69C, the yeast fitness is 0.565.

For G38C G41C, the yeast fitness was 0.614.

With G38A U53A C66U, the yeast fitness was no more than 0.5.

Turning to G39C A42G A43U C62U A69U, the yeast fitness was no more than 0.5.

For A40C A45C C62U, the yeast fitness was no more than 0.5.

As for G38A A40G C66A, the yeast fitness stood at 0.597.

Regarding G38C G44A, the yeast fitness amounted to 0.72.

For G39C A57C A70U, the yeast fitness was no more than 0.5.

As for G39A G48C, the yeast fitness was 0.718.

Consider G38A A69U, for which the yeast fitness was 1.04.

For the variant G39A C60G, the yeast fitness is 0.666.

With G38C G56A, the yeast fitness was determined as 0.789.

On to G39C A43C G56A C60G, for which the yeast fitness is no more than 0.5.

Turning to G39A A43U, the yeast fitness is 0.811.

G38C A43C G51C G56C: the yeast fitness was no more than 0.5.

As to G39A C49U A57U, the yeast fitness turned out to be 0.562.

Turning to G39C A40C G41A A42G A65U, the yeast fitness was no more than 0.5.

Turning to G38A A45G G52A C61G, the yeast fitness was determined as 0.679.

As for G38A G41C A69U, the yeast fitness stood at 0.822.

Turning to G38C A42C C49A, the yeast fitness was no more than 0.5.

With A40C A42U C49U G50C C66U, the yeast fitness was determined as 0.565.

G38C C62U U64C A70U: the yeast fitness was no more than 0.5.

As for G39C U53A C62A G68C, the yeast fitness is no more than 0.5.

In the case of G39A G44A G51A, the yeast fitness amounted to 0.597.

As for G39A G68U, the yeast fitness was 0.824.
